This is one part of a sample in which hits are shown more often than they occur.
HSF1 inh: HSF1 inhibitors in luciferase reporter cells, primary screen, cell-based, NIH3T3, luminescence | NIH3T3-HGL HSE-luciferase, MG132-induced, luminescence 8 h; stronger effect = lower value | actives 0.77% (n = 300,000) | activity change, negative = inhibition, % at 7.5 µM (by protocol);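 active means more than half of replicate wells show activity change below -50%, luminescence cut by over half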;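 further: luciferase reports HSF-1 transcriptional activity via heat shock element; 0% = median of DMSO wells and -100% = zero luminescence signal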
Lmaj promast: Leishmania major promastigote growth inhibition, primary screen; actives 9% (n = 200,000); Leishmania major promastigotes, resazurin fluorescence viability; inhibition, % at 10 µM; in the data active means inhibition above about 50%;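 further: promastigotes grown with compound for 44 hours at 28 °C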
HSF1 activator: HSF-1 activators, primary screen, NIH3T3-HGL cells, MG132 stress, luminescence, single point | NIH3T3-HGL HSF-1 luciferase reporter, 8 h; 100% = twice DMSO control signal | activation, % at 9 µM | actives 1.7% (n = 300,000) | AID 504408, 2011;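 active means mean replicate activation of at least 50% with a set share of replicates each reaching 50%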;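 further: 0% = median of the neutral control wells and 100% = twice that signal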
Hsp70 act: Hsp70 transcriptional activators, primary screen, cell-based, HeLa, Hsp70 promoter luciferase, luminescence, 10 µM. AID 1203, 2008. activation, % at 10 µM. actives 0.04% (n = 200,000). HeLa Hsp70 promoter luciferase reporter; scaled: vehicle 0, proteasome-inhibitor control 100%;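 active means activation above the mean across all tested compounds plus 3 SD, cutoff set per campaign, cut at about 5.5% in these data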;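 further: 100% = MG132 at 30 µM as the positive control and 0% = DMSO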
T cruzi repl: inhibitors of intracellular T. cruzi growth, primary screen, luminescence, NIH3T3 host cells; actives 1.4% (n = 300,000); T. cruzi beta-gal in NIH3T3, 90 h; inhibition, % (test concentration not listed);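 active means mean inhibition across valid replicates above about 55%, limit read from the data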;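 further: signal also drops with host cell toxicity which is not excluded here; 0% = plate median of DMSO wells and 100% = zero luminescence signal; higher percent means less beta-gal luminescence so fewer parasites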
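Test system: β-gal T. cruzi (Tulahuen C4) inside NIH/3T3 cells / Quantity: 5,000 cells/well / Measured by: luminescence from GalScreen with 0.05% NP40, read after 60 min / Medium: DMEM plus 2% FBS / Measure: parasite load inhibition, % / Reagent: Tulahuen C4 trypomastigotes, 5000/well / Schedule: co-culture of at least 90 h after 3 h attachment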
An asterisk follows results filed as active; · = no result shown.

SMILES	HSF1 inh	Lmaj promast	HSF1 activator	Hsp70 act	T cruzi repl
Nc1nc(SCC(=O)O)[nH]c(=O)c1NC(=O)c1ccco1	-2.9	·	8.7	·	-24.9
O=C(NCCSc1ccc(Cl)cc1)c1ccc(CN2CCOCC2)cc1	-25.3	38.2	-38.6	-0.3	16.2
Cc1ccccc1OCc1n(CC(=O)OC2CC(C)CCC2C(C)C)c2ccccc2[n+]1C (centres undefined)	4.3	100.6*	-8.5	-0.4	65.5*
O=c1cc(O)c2ccccc2n1Cc1ccccc1F	-5.0	-8.7	1.8	-0.4	-15.3
O=C(CNCc1cccs1)Nc1ccc(N2CCCCCC2)cc1	2.9	50.9*	20.2	-0.1	14.9
O=C(COc1ccc(S(=O)(=O)NC2CCCCC2)cc1)NC1CCCCC1	7.0	10.0	-8.0	-0.5	16.9
Clc1ccc(C2=C3CCCCn4c(-c5ccccc5)c[n+](c43)C2)cc1	4.6	100.3*	17.7	-0.1	48.5
CCCCNC(=O)c1ccccc1NC(=O)CN(c1ccccc1)S(=O)(=O)N(C)C	9.1	64.7*	9.6	-0.5	14.4
CCCSc1ccc(-c2nn(-c3ccccc3)cc2/C=C(/C#N)C(=O)NCCCOC)cc1	-10.3	86.2*	0.2	-0.5	24.0
OC(CN1CCNCC1)Cn1ccc2ccccc21 (centres undefined)	4.5	·	14.6	·	-8.8
CSc1ccc(/C=C(\NC(=O)c2ccc(C)cc2)C(=O)NN)cc1	2.3	·	15.2	·	-7.7
COc1ccc(-c2cc(-c3cccs3)c(C#N)c(SCC(=O)NCc3ccccc3)n2)cc1	-8.4	2.4	-31.8	-0.1	3.2
Cc1ccc2nc(N(CCCN(C)C)C(=O)c3ccc4c(c3)CCCC4)sc2c1	-12.6	98.7*	-4.3	-0.3	44.1
CCOC(=O)C1=C(Nc2ccc(C)cc2)CC(C)(O)C(C(=O)OCC)C1c1ccccc1 (centres undefined)	-4.1	-2.2	-24.3	-0.4	25.5
CC(C)(C)C(=O)/C=C/c1ccc(Oc2ccccc2)cc1	-58.9*	·	-67.5	·	-3.2
CSCCC(NC(=O)COc1ccccc1)C(=O)N1CCN(c2ccccc2O)CC1 (centres undefined)	0.3	·	-1.3	·	-0.3
CCOC(=O)COn1c(=O)c(-c2ccc(F)cc2)[n+]([O-])c2ccccc21	-3.4	·	-10.8	·	-20.5
CCc1cc(C(=O)N2CCCC(CNC(=O)c3ccc(-c4ccccc4)cc3)C2)no1 (centres undefined)	-0.4	1.1	18.7	-0.2	32.9
COc1ccccc1C(=O)Nc1cc(Cl)ccc1O	18.5	13.1	65.2*	-0.1	-1.5
CCN(CC)CCOc1nc(C)nc2c1oc1ccccc12	-2.0	2.4	3.2	-0.1	6.5
Brc1cccc(OCCN2CCCCC2)c1	3.9	96.1*	-12.1	-0.2	9.1
CCOC(=O)N1CCN(C/C(Cl)=C/c2ccccc2)CC1	5.4	·	4.1	·	-9.9
Cc1cc(Br)ccc1OCCCCNC(C)(C)C	-21.5	99.6*	-14.3	-0.4	21.8
C=CCN1CCN(c2ccncc2S(=O)(=O)N2CCCCC2)CC1	4.5	·	-1.4	·	14.8
Cc1sc2ncnc(NCCc3ccc(S(N)(=O)=O)cc3)c2c1C	-51.4*	1.8	-60.8	-0.2	-27.0
SMILES	HSF1 inh	Lmaj promast	HSF1 activator	Hsp70 act	T cruzi repl
FC(F)(F)c1cnc(-c2cnc(-c3ccccn3)nc2)c(Cl)c1	10.7	0.9	48.4	-0.2	-6.5
Cn1cc2cc([N+](=O)[O-])ccc2n1	-8.9	-10.0	-16.9	-0.5	-6.0
Cc1cc(Cl)c2oc(C(=O)N3CCN(c4ccncc4)CC3)c(C)c2c1	-6.1	·	-8.3	·	60.5*
COc1ccc(Cc2nnc(SCC(=O)Nc3ccc(N4CCOCC4)cc3)o2)cc1	12.5	·	61.1*	·	5.0
COc1cc(S(=O)(=O)N(Cc2cccnc2)Cc2cccc(OC)c2OC)ccc1-n1cnnn1	-2.3	·	-2.6	·	15.0
C=CCOc1ccccc1CNc1cccc(F)c1	4.9	-7.6	14.0	-0.3	4.4
C=C(C)c1cccc(C(C)(C)NC(=O)Nc2ccccc2OCC)c1	29.9	55.0*	40.8	-0.2	8.1
Cc1ccc(C2C3CSCC=C3C(C#N)=C(N)C2(C#N)C#N)cc1 (centres undefined)	-4.0	61.0*	29.2	0.0	-0.6
Cc1ccc(S(=O)(=O)NCCNS(=O)(=O)c2ccc(C)cc2)cc1	-2.9	·	5.9	·	2.0
Cc1cc(C)n2nc(C(=O)N/N=C/c3c4ccccc4cc4ccccc34)nc2n1	144.3	4.5	188.4*	-0.3	0.1
CN1CCN(CCCNC(=O)c2ccc3c(=O)n(CCc4ccccc4)c(=O)[nH]c3c2)CC1	0.5	·	15.6	·	22.2
CCCCn1c(SCC(=O)N2c3ccccc3Sc3ccccc32)nc2c1c(=O)n(C)c(=O)n2C	7.7	77.7*	15.7	-0.4	31.3
COC(=O)c1c(NC(=O)CSc2nc3nc(C)cc(C)n3n2)sc(C)c1C	6.5	52.1*	-4.3	-0.3	25.5
N#C/C(=C/c1cn(-c2ccccc2)nc1-c1cccc(OCc2ccccc2)c1)C(=O)NCCCn1ccnc1	-0.6	100.4*	9.8	-0.2	60.2*
CC1CC(C)CN(C(=S)Nc2ccc(OC(F)F)cc2)C1 (centres undefined)	2.5	84.5*	1.1	-0.3	-18.5
CCOc1ccccc1OCC(=O)OCC(=O)c1c(C)[nH]c2ccccc12	-2.4	·	-4.5	·	0.5
CC(C)CCSc1nc(N)c(C#N)cc1C#N	1.2	75.8*	1.9	0.3	66.8*
CC(C)CC(=O)NC(c1ccccc1)c1c(O)ccc2ccccc12 (centres undefined)	11.1	·	37.4	·	13.5
CN(C(=O)COc1ccc2ccc(=O)oc2c1)C1CCS(=O)(=O)C1 (centres undefined)	-2.4	·	-13.2	·	-1.6
CCC1=C/C(=C/c2sc3ccccc3[n+]2CC)CC(C)(C)C1	36.0	99.4*	47.9	-0.3	23.6
Cc1ccc(OCCNC(=O)c2cc(C(=O)NCCOc3ccc(C)cc3)cc([N+](=O)[O-])c2)cc1	6.4	99.0*	9.1	-0.3	51.7
O=C(CSc1ncn[nH]1)Nc1ccc(S(=O)(=O)Nc2ncccn2)cc1	0.4	-8.7	-9.6	0.1	-21.3
O=C(c1cc(N2C(=O)C3C4CCC(C4)C3C2=O)ccc1Cl)N1CCN(c2ccccc2)CC1 (centres undefined)	0.1	71.7*	14.8	0.1	-12.6
O=C(CN1c2ccccc2Sc2ccccc21)N/N=C/c1ccc(Cl)cc1	25.3	·	61.3*	·	·
